According to ChEMBL document CHEMBL4382192, “Discovery of a potent dual ALK and EGFR T790M inhibitor” (Eur J Med Chem, 2017):

Legend:
[1] = target: Tyrosine-protein kinase Tec (Homo sapiens) (UniProt P42680); experiment: Binding affinity to wild-type human partial length TEC (L341 to D620 residues) expressed in bacterial expression system assessed as residual binding level at 1 uM by Kinomescan method relative to control
[2] = test system: Phosphatidylinositol 4,5-bisphosphate 3-kinase catalytic subunit alpha isoform (Homo sapiens), P42336 [E542K]; experiment: Binding affinity to human partial length PIK3CA E542K mutant (R108 to N1068 residues) expressed in mammalian expression system assessed as residual binding level at 1 uM by Kinomescan method relative to control
Chain of Phosphatidylinositol 4,5-bisphosphate 3-kinase catalytic subunit alpha isoform (Homo sapiens), P42336 [E542K] (P42336 whole entry E542K, the tested form may be a part, canonical isoform): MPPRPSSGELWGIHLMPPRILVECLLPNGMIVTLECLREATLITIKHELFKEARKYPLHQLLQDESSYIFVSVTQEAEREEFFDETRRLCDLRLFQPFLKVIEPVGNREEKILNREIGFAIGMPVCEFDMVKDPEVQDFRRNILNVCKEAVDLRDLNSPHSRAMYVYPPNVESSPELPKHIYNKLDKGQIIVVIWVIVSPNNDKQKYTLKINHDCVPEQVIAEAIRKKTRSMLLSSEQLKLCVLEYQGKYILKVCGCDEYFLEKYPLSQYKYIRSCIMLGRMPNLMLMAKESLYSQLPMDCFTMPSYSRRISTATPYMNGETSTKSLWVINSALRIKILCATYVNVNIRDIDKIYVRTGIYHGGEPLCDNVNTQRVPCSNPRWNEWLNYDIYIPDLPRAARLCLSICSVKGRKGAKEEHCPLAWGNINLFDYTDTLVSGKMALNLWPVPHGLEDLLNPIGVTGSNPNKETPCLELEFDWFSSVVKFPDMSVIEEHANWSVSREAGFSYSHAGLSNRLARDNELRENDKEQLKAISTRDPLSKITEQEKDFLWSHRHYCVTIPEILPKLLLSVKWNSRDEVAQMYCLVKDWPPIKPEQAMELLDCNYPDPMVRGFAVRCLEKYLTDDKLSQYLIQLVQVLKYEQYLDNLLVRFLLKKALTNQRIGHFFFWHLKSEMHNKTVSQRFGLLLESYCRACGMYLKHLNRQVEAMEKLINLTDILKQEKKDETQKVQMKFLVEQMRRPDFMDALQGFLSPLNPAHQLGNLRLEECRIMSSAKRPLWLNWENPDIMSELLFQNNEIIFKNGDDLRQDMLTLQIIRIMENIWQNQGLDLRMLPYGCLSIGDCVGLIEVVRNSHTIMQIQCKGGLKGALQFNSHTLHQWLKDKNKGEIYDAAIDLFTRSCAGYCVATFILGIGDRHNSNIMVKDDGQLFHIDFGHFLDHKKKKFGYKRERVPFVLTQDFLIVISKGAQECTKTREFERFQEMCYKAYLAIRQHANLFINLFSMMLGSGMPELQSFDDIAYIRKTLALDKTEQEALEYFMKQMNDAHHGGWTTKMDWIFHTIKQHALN

[3] = target: Serine/threonine-protein kinase SIK2 (Homo sapiens) (UniProt Q9H0K1); experiment: Binding affinity to wild-type human full length SIK2 (M1 to N926 residues) expressed in bacterial expression system assessed as residual binding level at 1 uM by Kinomescan method relative to control
Chain of Serine/threonine-protein kinase SIK2 (Homo sapiens) (Q9H0K1 whole entry, looked up, the tested form may be a part): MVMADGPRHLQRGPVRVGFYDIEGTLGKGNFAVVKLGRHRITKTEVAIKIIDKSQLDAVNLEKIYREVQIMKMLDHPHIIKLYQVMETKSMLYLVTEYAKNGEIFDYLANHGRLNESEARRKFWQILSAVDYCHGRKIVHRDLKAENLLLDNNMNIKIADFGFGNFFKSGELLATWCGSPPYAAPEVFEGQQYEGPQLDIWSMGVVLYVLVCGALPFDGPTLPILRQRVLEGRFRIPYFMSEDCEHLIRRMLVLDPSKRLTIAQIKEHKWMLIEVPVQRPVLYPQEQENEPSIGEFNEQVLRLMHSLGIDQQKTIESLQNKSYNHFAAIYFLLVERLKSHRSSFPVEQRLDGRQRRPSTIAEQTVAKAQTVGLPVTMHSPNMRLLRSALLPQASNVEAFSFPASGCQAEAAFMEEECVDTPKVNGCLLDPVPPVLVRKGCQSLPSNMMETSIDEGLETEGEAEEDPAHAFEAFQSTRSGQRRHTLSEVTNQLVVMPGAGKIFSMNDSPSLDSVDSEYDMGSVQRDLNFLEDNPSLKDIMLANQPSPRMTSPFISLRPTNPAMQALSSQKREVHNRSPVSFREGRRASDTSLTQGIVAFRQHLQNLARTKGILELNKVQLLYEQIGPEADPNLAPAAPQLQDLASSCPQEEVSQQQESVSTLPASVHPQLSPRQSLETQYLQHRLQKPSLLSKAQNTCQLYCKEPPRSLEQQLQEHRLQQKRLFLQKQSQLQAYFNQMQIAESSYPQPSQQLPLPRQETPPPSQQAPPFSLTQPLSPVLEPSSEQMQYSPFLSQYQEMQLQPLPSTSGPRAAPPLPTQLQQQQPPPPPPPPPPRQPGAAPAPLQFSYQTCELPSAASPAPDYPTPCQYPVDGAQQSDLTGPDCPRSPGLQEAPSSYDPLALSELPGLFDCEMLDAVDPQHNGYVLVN
In short: (§1)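 Single-point kinome-wide KINOMEscan binding panel, test compound at 1 μM, run by the provider's standard protocol.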

[4] = target: Macrophage colony-stimulating factor 1 receptor (Homo sapiens) (UniProt P07333); experiment: Binding affinity to wild-type human partial length autoinhibited CSF1R (Y538 to S939 residues) expressed in mammalian expression system assessed as residual binding level at 1 uM by Kinomescan method relative to control
Chain of Macrophage colony-stimulating factor 1 receptor (Homo sapiens) (P07333 whole entry, the tested form may be a part): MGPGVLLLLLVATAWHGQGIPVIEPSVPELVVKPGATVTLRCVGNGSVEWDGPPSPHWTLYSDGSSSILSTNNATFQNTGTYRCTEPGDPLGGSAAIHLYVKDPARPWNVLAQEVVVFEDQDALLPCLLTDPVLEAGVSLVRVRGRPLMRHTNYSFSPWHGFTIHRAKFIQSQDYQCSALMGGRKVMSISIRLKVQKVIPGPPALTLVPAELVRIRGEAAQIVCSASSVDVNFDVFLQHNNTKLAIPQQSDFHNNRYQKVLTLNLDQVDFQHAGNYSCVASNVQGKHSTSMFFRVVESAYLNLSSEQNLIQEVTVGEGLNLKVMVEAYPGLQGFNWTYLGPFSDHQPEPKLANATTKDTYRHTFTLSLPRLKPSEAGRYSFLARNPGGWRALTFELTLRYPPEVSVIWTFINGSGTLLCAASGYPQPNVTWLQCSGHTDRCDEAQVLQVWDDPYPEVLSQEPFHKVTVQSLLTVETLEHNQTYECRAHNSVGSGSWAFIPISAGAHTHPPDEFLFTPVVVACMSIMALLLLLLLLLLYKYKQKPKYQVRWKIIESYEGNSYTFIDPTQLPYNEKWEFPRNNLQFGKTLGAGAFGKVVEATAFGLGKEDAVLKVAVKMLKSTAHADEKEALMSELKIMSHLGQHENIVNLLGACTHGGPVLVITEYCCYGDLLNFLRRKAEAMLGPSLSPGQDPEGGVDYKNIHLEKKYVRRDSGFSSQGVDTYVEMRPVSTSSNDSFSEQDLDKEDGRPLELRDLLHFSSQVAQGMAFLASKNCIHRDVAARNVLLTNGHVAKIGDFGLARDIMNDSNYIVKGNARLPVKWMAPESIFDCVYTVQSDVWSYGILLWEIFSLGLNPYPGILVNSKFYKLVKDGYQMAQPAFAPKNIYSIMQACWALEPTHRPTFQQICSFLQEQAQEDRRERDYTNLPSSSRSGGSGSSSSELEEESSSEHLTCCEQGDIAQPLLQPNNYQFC

[5] = target: Homeodomain-interacting protein kinase 4 (Homo sapiens) (UniProt Q8NE63); experiment: Binding affinity to wild-type human partial length HIPK4 (M1 to V384 residues) expressed in bacterial expression system assessed as residual binding level at 1 uM by Kinomescan method relative to control
Chain of Homeodomain-interacting protein kinase 4 (Homo sapiens) (Q8NE63 whole entry, the tested form may be a part): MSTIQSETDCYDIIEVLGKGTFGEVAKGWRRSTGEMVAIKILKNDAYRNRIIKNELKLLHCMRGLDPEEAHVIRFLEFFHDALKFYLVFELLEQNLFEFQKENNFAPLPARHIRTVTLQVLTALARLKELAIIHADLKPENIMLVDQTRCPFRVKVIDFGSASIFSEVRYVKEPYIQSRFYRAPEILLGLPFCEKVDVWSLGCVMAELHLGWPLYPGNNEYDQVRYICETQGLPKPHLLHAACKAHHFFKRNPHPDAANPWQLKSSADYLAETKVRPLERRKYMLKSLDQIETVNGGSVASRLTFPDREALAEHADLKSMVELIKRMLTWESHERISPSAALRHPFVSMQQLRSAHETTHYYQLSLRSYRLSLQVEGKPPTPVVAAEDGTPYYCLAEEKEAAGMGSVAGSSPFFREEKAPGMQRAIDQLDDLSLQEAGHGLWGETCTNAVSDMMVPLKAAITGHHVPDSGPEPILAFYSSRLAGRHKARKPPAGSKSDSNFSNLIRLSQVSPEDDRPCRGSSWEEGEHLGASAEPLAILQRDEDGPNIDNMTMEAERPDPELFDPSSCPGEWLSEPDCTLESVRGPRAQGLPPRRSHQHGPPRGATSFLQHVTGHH

[6] = target: Calcium/calmodulin-dependent protein kinase type II subunit delta (Homo sapiens) (UniProt Q13557); experiment: Binding affinity to wild-type human partial length CAMK2D (M1 to E329 residues) expressed in bacterial expression system assessed as residual binding level at 1 uM by Kinomescan method relative to control
[7] = Metabolic stability in mouse liver microsomes assessed as parent compound remaining at 1 uM after 30 mins in presence of NADPH by LC/MS/MS analysis; type: ADME, Microsome; settings: read-out: Stability
In short: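 Compound at 1 μM final with 0.5 mg/mL microsomal protein in 100 mM phosphate buffer pH 7.4 at 37 °C, started by adding an NADPH-regenerating system. Reactions were quenched with cold acetonitrile at 0 and 30 min and spun down. Supernatant was analysed by LC-MS/MS. The 0-min sample, quenched before NADPH addition, was set as 100%, and percent parent remaining came from peak areas.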

[8] = target: Casein kinase I isoform alpha-like (Homo sapiens) (UniProt Q8N752); experiment: Binding affinity to wild-type human full length CSNK1A1L (M1 to N337 residues) expressed in bacterial expression system assessed as residual binding level at 1 uM by Kinomescan method relative to control
Chain of Casein kinase I isoform alpha-like (Homo sapiens) (Q8N752 whole entry, the tested form may be a part, canonical isoform): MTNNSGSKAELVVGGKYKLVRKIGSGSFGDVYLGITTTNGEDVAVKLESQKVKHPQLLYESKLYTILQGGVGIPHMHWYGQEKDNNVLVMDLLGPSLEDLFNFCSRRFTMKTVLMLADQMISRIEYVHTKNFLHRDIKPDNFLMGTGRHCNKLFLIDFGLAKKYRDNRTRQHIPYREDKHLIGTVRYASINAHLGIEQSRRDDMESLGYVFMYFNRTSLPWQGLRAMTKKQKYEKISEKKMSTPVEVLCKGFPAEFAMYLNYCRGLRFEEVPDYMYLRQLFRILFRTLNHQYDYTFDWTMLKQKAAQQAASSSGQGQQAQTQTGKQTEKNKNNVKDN

[9] = target: RAC-alpha serine/threonine-protein kinase (Homo sapiens) (UniProt P31749); experiment: Binding affinity to wild-type human partial length AKT1 expressed in bacterial expression system assessed as residual binding level at 1 uM by Kinomescan method relative to control
Chain of RAC-alpha serine/threonine-protein kinase (Homo sapiens) (P31749 whole entry, the tested form may be a part): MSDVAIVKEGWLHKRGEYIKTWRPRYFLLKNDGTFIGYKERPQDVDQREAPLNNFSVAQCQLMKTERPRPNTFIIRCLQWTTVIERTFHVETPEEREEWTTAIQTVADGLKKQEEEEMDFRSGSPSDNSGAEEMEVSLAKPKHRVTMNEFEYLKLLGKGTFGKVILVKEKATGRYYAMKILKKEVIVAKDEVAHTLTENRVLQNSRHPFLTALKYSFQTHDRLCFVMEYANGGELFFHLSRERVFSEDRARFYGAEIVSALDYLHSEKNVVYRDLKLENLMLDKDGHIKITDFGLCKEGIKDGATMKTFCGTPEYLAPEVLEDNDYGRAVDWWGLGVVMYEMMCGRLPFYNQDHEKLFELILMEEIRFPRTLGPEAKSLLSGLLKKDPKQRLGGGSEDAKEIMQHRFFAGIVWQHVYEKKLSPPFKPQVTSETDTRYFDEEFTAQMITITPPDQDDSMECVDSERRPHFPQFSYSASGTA

[10] = target: Ribosomal protein S6 kinase alpha-1 (Homo sapiens) (UniProt Q15418); experiment: Binding affinity to wild-type human partial length C-terminal RSK1 kinase domain 2 (P360 to L681 residues) expressed in bacterial expression system assessed as residual binding level at 1 uM by Kinomescan method relative to control
[11] = target: Dual specificity mitogen-activated protein kinase kinase 3 (Homo sapiens) (UniProt P46734); experiment: Binding affinity to wild-type human full length MEK3 (M1 to S318 residues) expressed in mammalian expression system assessed as residual binding level at 1 uM by Kinomescan method relative to control; in short: as §1
[12] = test system: Receptor-type tyrosine-protein kinase FLT3 (Homo sapiens), P36888 [UNDEFINED MUTATION]; experiment: Binding affinity to human partial length FLT3 ITD/F691L double mutant expressed in bacterial expression system assessed as residual binding level at 1 uM by Kinomescan method relative to control
In short: (§2)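 Kinome-wide selectivity panel run by the KINOMEscan method, with the test compound at a single concentration of 1 μM. Wild-type and mutant kinases were profiled in the same screen.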

[13] = target: Angiopoietin-1 receptor (Homo sapiens) (UniProt Q02763); experiment: Binding affinity to wild-type human partial length TIE2 (N804 to T1112 residues) expressed in bacterial expression system assessed as residual binding level at 1 uM by Kinomescan method relative to control
[14] = target: Ephrin type-A receptor 8 (Homo sapiens) (UniProt P29322); experiment: Binding affinity to wild-type human partial length EPHA8 (Q608 to C920 residues) expressed in bacterial expression system assessed as residual binding level at 1 uM by Kinomescan method relative to control
[15] = target: Serine/threonine-protein kinase 16 (Homo sapiens) (UniProt O75716); experiment: Binding affinity to wild-type human partial length STK16 (G11 to I305 residues) expressed in bacterial expression system assessed as residual binding level at 1 uM by Kinomescan method relative to control
[16] = target: Ephrin type-A receptor 1 (Homo sapiens) (UniProt P21709); experiment: Binding affinity to wild-type human partial length EPHA1 (V588 to I913 residues) expressed in bacterial expression system assessed as residual binding level at 1 uM by Kinomescan method relative to control
[17] = target: Ephrin type-B receptor 6 (Homo sapiens) (UniProt O15197); experiment: Binding affinity to wild-type human partial length EPHB6 (Q634 to P948 residues) expressed in mammalian expression system assessed as residual binding level at 1 uM by Kinomescan method relative to control
[18] = target: Cyclin-dependent kinase-like 1 (Homo sapiens) (UniProt Q00532); experiment: Binding affinity to wild-type human full length CDKL1 (M1 to I358 residues) expressed in mammalian expression system assessed as residual binding level at 1 uM by Kinomescan method relative to control
[19] = target: Non-receptor tyrosine-protein kinase TYK2 (Homo sapiens) (UniProt P29597); experiment: Binding affinity to wild-type human partial length TYK2 JH2 pseudokinase domain (G556 to D888 residues) expressed in mammalian expression system assessed as residual binding level at 1 uM by Kinomescan method relative to control
[20] = target: Cyclin-dependent kinase-like 5 (Homo sapiens) (UniProt O76039); experiment: Binding affinity to wild-type human partial length CDKL5 (M1 to S337 residues) expressed in mammalian expression system assessed as residual binding level at 1 uM by Kinomescan method relative to control
[21] = test system: Receptor-type tyrosine-protein kinase FLT3 (Homo sapiens), P36888 [D835V]; experiment: Binding affinity to human partial length FLT3 D835V mutant (V592 to Y969 residues) expressed in bacterial expression system assessed as residual binding level at 1 uM by Kinomescan method relative to control; in short: as §2
[22] = target: Tyrosine-protein kinase JAK2 (Homo sapiens) (UniProt O60674); experiment: Binding affinity to wild-type human partial length JAK2 JH1 catalytic domain (A829 to G1132 residues) expressed in mammalian expression system assessed as residual binding level at 1 uM by Kinomescan method relative to control

Chain of Tyrosine-protein kinase Tec (Homo sapiens) (P42680 whole entry, the tested form may be a part, canonical isoform): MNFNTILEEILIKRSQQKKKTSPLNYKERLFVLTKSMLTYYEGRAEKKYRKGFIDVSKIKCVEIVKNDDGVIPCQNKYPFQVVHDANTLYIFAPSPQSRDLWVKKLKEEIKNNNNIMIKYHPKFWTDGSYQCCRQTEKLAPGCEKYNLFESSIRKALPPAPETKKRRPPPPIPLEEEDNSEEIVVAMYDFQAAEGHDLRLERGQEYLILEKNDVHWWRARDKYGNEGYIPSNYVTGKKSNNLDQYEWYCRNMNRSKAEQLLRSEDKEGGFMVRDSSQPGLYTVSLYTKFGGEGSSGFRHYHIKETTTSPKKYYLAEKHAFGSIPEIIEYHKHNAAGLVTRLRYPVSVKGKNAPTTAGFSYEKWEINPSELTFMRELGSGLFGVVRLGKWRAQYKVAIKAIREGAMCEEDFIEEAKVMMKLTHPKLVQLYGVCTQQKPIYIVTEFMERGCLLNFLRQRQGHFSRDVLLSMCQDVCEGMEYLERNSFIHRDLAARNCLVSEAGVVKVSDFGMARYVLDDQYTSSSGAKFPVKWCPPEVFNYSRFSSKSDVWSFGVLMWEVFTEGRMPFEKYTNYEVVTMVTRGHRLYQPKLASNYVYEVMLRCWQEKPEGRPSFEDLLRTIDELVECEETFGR

C=CC(=O)Nc1cc(Nc2ncc(Cl)c(Nc3ccccc3S(=O)(=O)C(C)C)n2)c(OC)cc1N(C)CCN(C)C
Activity [1]: 1% | Activity [2]: 72% | Activity [3]: 38% | Activity [4]: 92% | Activity [5]: 9.4% | Activity [6]: 41% | remaining at 0.5 h, 1 µM [7]: 12% | Activity [8]: 86% | Activity [9]: 98% | Activity [10]: 44% | Activity [11]: 52% | Activity [12]: 3.6% | Activity [13]: 20% | Activity [14]: 97% | Activity [15]: 64% | Activity [16]: 12% | Activity [17]: 15% | Activity [18]: 58% | Activity [19]: 100% | Activity [20]: 91% | Activity [21]: 2.4% | Activity [22]: 5.7%
